As usually defined, the half-life is the time needed for the level to fall by half in the phase considered. For orientation: AUC means concentration integrated over time. One may read the clearance as the rate of elimination divided by the concentration.

A short description of series [1]: t1/2 in monkey liver microsomes. In kind it is ADME, Microsome. As to conditions: simiiformes. Background: Microsomes from liver hold many membrane-bound enzymes, among them those of drug oxidation.
A short description of series [2]: Tested for pharmacokinetic parameter in fasted Beagle dogs (Half-life) iv administration. In kind it is ADME, organism-based, Canis lupus familiaris. As to conditions: dog, in vivo. The method in brief: (§1)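 Single intravenous bolus of 10 mg/kg given to fasted beagle dogs. Plasma was extracted with hexane and assayed by GC with electron-capture detection or by reverse-phase HPLC, depending on the analyte. Concentrations below the minimum quantifiable level were ignored when computing means. Half-life and CL were derived from plasma profiles by model-independent methods, and AUC by the trapezoidal rule.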

Series [3] can be described thus: Tested for pharmacokinetic parameter in fasted Beagle dogs (Area Under Curve value) iv administration. In kind it is ADME, organism-based, Canis lupus familiaris. As to conditions: dog, in vivo. The method in brief: as §1
Series [4] in a line: Tested for pharmacokinetic parameter in fasted Beagle dogs (Clearance value of the compound) iv administration. In kind it is ADME, organism-based, Canis lupus familiaris. As to conditions: dog, in vivo. The procedure, abridged: as §1

Turning to `CCc1cc(CCCOc2c(C)cc(-c3noc(C4CC4)n3)cc2C)on1`, in series [1], the half-life was 0.9 h. Still for that read-out and setting: then `Cc1cc(-c2noc(C(F)(F)F)n2)cc(C)c1OCCCc1cc(CO)no1`, with greater than 2.5 h; and `COc1nc(-c2cc(C)c(OCCCc3cc(C)no3)c(C)c2)no1`, with 0.55 h; and `Cc1cc(-c2noc(C3CC3)n2)cc(C)c1OCCCc1cc(C2CC2)no1`, with greater than 2.5 h. For the compound `CCOc1cc(CCCOc2c(C)cc(-c3noc(C4CC4)n3)cc2C)on1`, the half-life in series [1] is greater than 2.5 h. On to `CCc1cc(CCCOc2c(C)cc(-c3noc(C(F)(F)F)n3)cc2C)on1`, for which, in series [1], the half-life was greater than 2.5 h. Still for that read-out and setting: then `CCOc1nc(-c2cc(C)c(OCCCc3cc(C)no3)c(C)c2)no1`, with greater than 2.5 h. Turning to `Cc1cc(CCCCCOc2c(Cl)cc(C3=NCCO3)cc2Cl)on1` [WIN-54954], the half-life in series [2] is 7 h. The same compound registered an AUC in series [3] of 4910 ng·h/mL. The compound also showed a clearance in series [4] of 31.8 mL/min/kg. `COCc1cc(CCCOc2c(C)cc(-c3noc(C4CC4)n3)cc2C)on1`: in series [1], the half-life is greater than 2.5 h. Same read-out and setting: the result for `Cc1cc(-c2noc(C(F)(F)F)n2)cc(C)c1OCCCc1cccc(F)n1` reads greater than 2.5 h.

For the compound `Cc1cc(-c2noc(C3CC3)n2)cc(C)c1OCCCc1cc(CO)no1`, in series [1], the half-life is greater than 2.5 h. The same measure, in the same setting: the result for `Cc1cc(CCCOc2c(C)cc(-c3noc(CF)n3)cc2C)on1` reads 0.233 h; that for `CCOCc1cc(CCCOc2c(C)cc(-c3noc(C(F)(F)F)n3)cc2C)on1`, greater than 2.5 h; that for `Cc1cc(-c2noc(C3CC3)n2)cc(C)c1OCCCc1cc(OCCO)no1`, greater than 2.5 h. Same read-out and setting: the result for `COCc1cc(CCCOc2c(C)cc(-c3noc(C(F)(F)F)n3)cc2C)on1` reads 1.58 h.

For `Cc1nc(-c2cc(C)c(OCCCc3cccc(F)n3)c(C)c2)no1`, the half-life in series [1] was found to be 0.283 h. `CCc1cc(CCCOc2c(C)cc(-c3noc(C)n3)cc2C)on1` showed a half-life in series [1] of 0.183 h. Same read-out and setting: then `Cc1cc(CCCOc2c(C)cc(-c3noc(C(F)F)n3)cc2C)on1`, with 1.42 h; and `COCc1cc(CCCOc2c(C)cc(-c3noc(C)n3)cc2C)on1`, with 0.5 h. On the same count and under the same terms, the result for `CC(=O)c1ccc(CCCOc2c(C)cc(-c3noc(C(F)(F)F)n3)cc2C)o1` reads 1.05 h; that for `CC(=O)c1ccc(CCCOc2c(C)cc(-c3noc(C)n3)cc2C)o1`, 0.617 h; that for `Cc1cc(CCCOc2c(C)cc(-c3noc(C4CC4)n3)cc2C)on1`, 2.23 h.

Turning to `Cc1ccc(CCCOc2c(C)cc(-c3noc(C)n3)cc2C)cn1`, the half-life in series [1] was determined as 1.37 h. On to `Cc1nc(-c2cc(C)c(OCCCc3cc(C(F)(F)F)no3)c(C)c2)no1`, for which, in series [1], the half-life was found to be 0.55 h. In series [1], `Cc1cc(-c2noc(C(F)(F)F)n2)cc(C)c1OCCCc1cc(C[S+](C)[O-])no1` (centres undefined) yielded a half-life greater than 2.5 h. Regarding `Cc1ccc(CCCOc2c(C)cc(-c3noc(C(F)(F)F)n3)cc2C)cn1`, the half-life in series [1] worked out at 1.97 h.

In series [1], `Cc1cc(CCCOc2c(C)cc(-c3noc(C#N)n3)cc2C)on1` had a half-life of 0.283 h. In the case of `Cc1cc(CCCOc2c(C)cc(-c3noc(C(Cl)(Cl)Cl)n3)cc2C)on1`, the half-life in series [1] was 0.183 h. The same measure, in the same setting: then `Cc1cc(-c2noc(C(F)(F)F)n2)cc(C)c1OCCCc1cc(CS(C)(=O)=O)no1`, with greater than 2.5 h. In the case of `Cc1cc(CCCOc2c(C)cc(-c3noc(C(F)(F)F)n3)cc2C)on1` [PLECONARIL], the half-life is 27 h in series [2] and greater than 2.5 h in series [1]. Further, the AUC in series [3] turned out to be 11800 ng·h/mL. The clearance in series [4] is 12.8 mL/min/kg. As for `Cc1cc(CCCOc2c(C)cc(-c3noc(C(N)=O)n3)cc2C)on1`, the half-life in series [1] is 2.3 h. The compound `Cc1cc(CCCOc2c(C)cc(-c3noc(CC(F)(F)F)n3)cc2C)on1` came in with a half-life in series [1] of 0.533 h.

In turn, `Cc1cc(CCCOc2c(C)cc(-c3noc(C(C)(F)F)n3)cc2C)on1` registered a half-life in series [1] of 1.1 h. On to `Cc1cc(CCCOc2c(C)cc(-c3noc(C)n3)cc2C)on1`, for which the half-life in series [1] is 0.45 h.

These data come from ChEMBL document CHEMBL1128597, “Picornavirus inhibitors: trifluoromethyl substitution provides a global protective effect against hepatic metabolism” (J Med Chem, 1995).
